# Assay results pooled from the literature.
# Protocols differ between the studies behind these lines.
# Organism: Klebsiella pneumoniae
SMILES,assay,system,conditions,endpoint,result
CC(C)(O/N=C(\C(=O)N[C@@H]1C(=O)N2C(C(=O)[O-])=C(C[n+]3ccccc3)CS[C@H]12)c1csc(N)n1)C(=O)O,"microbial growth, broth dilution",,"20 h, clinical isolate",MIC,> 128 µg/mL
CC(C)(C)OC(=O)N[C@H]1CCN(c2cc(C(=O)NCC(=O)O)ccc2NC(=O)c2cc(Br)c(Br)[nH]2)C1,"microbial growth, broth dilution",ATCC700603,,MIC,> 32 µg/mL
CN(C)c1cc(NC(=O)CNC(C)(C)C)c(O)c2c1C[C@H]1C[C@H]3[C@H](N(C)C)C(O)=C(C(N)=O)C(=O)[C@@]3(O)C(O)=C1C2=O,"microbial growth, broth dilution",,,MIC,0.5 µg/mL
O=C(O)c1cn(C2CC2)c2cc(N3CCNCC3)c(F)cc2c1=O,microbial growth,ATCC700603,,MIC,32 µM
CN[C@H](CC(C)C)C(=O)N[C@H]1C(=O)N[C@@H](CC(N)=O)C(=O)N[C@H]2C(=O)N[C@H]3C(=O)N[C@H](C(=O)N[C@H](C(=O)O)c4cc(O)cc(O)c4-c4cc3ccc4O)[C@H](O)c3ccc(c(Cl)c3)Oc3cc2cc(c3O[C@@H]2O[C@H](CO)[C@@H](O)[C@H](O)[C@H]2O[C@H]2C[C@](C)(N)[C@H](O)[C@H](C)O2)Oc2ccc(cc2Cl)[C@H]1O,microbial killing,ATCC27736,,MBC,1000 µg/mL
COc1cc(C=Nc2ccc(C)cc2Cl)ccc1O,"microbial growth, disc diffusion",,"2000 µg/mL, 24 h",inhibition zone,15 mm
CC(C)(C)OC(=O)N1CCN(c2cc(C(=O)NCC(=O)O)ccc2NC(=O)c2cc(Br)c(Br)[nH]2)CC1,"microbial growth, broth dilution",ATCC700603,,MIC,> 32 µg/mL
C[C@@H](O)[C@H]1C(=O)N2C(C(=O)O)=C(SCCN=CN)C[C@H]12,"microbial growth, broth dilution",,clinical isolate,MIC90,256 µg/mL
Cc1[nH]c(C(=O)Nc2ccc(C(=O)NCC(=O)O)cc2N2CC[C@@H](N)C2)c(Cl)c1Cl.Cl,"microbial growth, broth dilution",ATCC700603,,MIC,> 32 µg/mL
COc1cc(C=Nc2ccc([N+](=O)[O-])cc2)ccc1O,"microbial growth, disc diffusion",,"2000 µg/mL, 24 h",inhibition zone,14.4 mm
Cc1[nH]c(C(=O)Nc2ccc(C(=O)NCC(=O)O)cc2N2CCNCC2)c(Cl)c1Cl.Cl,"microbial growth, broth dilution",ATCC700603,,MIC,> 32 µg/mL
C[C@@H](O)[C@H]1C(=O)N2C(C(=O)O)=C(SCCNC=N)C[C@H]12,"microbial growth, broth dilution",,,MIC,0.5 µg/mL
C[C@@H](O)[C@H]1C(=O)N2C(C(=O)O)=C(SCCN=CN)C[C@H]12,"microbial growth, disc diffusion",,"2000 µg/mL, 24 h",inhibition zone,20.5 mm
